The values below come from ChEMBL document CHEMBL3745639, “Structure-activity relationships for lipoprotein lipase agonists that lower plasma triglycerides in vivo” (Eur J Med Chem, 2015).

As usually defined, the Papp A→B is how fast a substance crosses the layer from the apical side. What is called Papp B→A is how fast a substance crosses the layer from the basolateral side. One may read the efflux ratio as the permeability from basolateral to apical divided by that in the opposite direction, in the common usage. By half-life is commonly meant how long it takes for the measured level to halve. As usually defined, the pEC50 is the EC50 on a negative log10 scale, so that one unit is a factor of ten.

pEC50: −log10 of the molar value. Values after ≈ are worked out from the molar mass of the structure shown. Active and inactive are the calls of the source. Unless noted, the rule behind the calls is not given here.

A short description of data set [1]: Intrinsic clearance in human hepatocytes assessed per 10^6 cells at 1 uM after 10 to 60 mins by LC-MS/MS analysis in presence of NADPH. Type of data set: ADME, cell-based, Hepatocyte. The note with it: read-out: CLH. In outline: (§1)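 Freshly isolated human hepatocytes (0.5 x 10⁶ cells/ml) in Williams medium E with compound at 1 μM. Reaction started by adding cells. Sampled at 0, 10, 30 and 60 min in duplicate, quenched with acetonitrile containing warfarin, then LC-MS/MS.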

Data set [2] addresses T1, Lipoprotein lipase (Bos taurus) (UniProt P11151).
T1 sequence (whole entry): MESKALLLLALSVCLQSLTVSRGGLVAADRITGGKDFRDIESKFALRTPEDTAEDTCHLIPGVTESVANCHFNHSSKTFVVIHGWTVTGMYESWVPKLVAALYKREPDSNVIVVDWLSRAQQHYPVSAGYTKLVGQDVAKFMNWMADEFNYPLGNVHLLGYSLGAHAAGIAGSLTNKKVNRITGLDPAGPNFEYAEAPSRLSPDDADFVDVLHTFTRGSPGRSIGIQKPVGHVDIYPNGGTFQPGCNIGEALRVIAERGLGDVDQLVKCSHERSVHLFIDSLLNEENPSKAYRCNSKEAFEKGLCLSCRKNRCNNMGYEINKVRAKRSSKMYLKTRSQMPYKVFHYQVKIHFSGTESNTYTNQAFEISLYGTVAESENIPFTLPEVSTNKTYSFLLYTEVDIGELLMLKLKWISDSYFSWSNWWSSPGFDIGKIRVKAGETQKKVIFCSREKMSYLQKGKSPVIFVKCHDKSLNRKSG
The data set is described as follows: Induction of bovine LPL stabilization using intralipid as substrate at 6.25 uM preincubated for 10 mins with human recombinant ANGPTL4 followed by substrate addition measured after 45 mins relative to control. Summed up:
(§2)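 Compound in DMSO in buffer (50 mM potassium phosphate pH 7.4, 0.15 M NaCl, 0.01% Triton X-100), with human ANGPTL4 N-terminal fragment (aa 26-184, 75 nM final) and bovine LPL (15 nM final). Preincubated 10 min at 25 °C with shaking. Stopped after 45 min with 2.5% Triton X-100, and NEFA measured enzymatically. Activity normalised between DMSO+LPL+ANGPTL4 (0%) and DMSO+LPL (100%).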

A short description of data set [3]: Apparent permeability across apical to basolateral side in human Caco2 cells at 10 uM after 15 to 60 mins. Type of data set: ADME, cell-based. The following applies: Caco-2. Summed up:
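Caco-2 monolayers washed with pre-warmed HBSS, then donor solution applied. Transport run with apical pH 6.5 and basolateral pH 7.4. Monolayer integrity checked by TEER and by mannitol permeability. Papp derived from transport rates.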

The target in data set [4] is T1, Lipoprotein lipase (Bos taurus). In words: Induction of bovine LPL stabilization using intralipid as substrate at 12.5 uM preincubated for 10 mins with human recombinant ANGPTL4 followed by substrate addition measured after 45 mins relative to control. Summed up: as §2
Data set [5] can be described thus: Apparent permeability across basolateral to apical side in human Caco2 cells at 10 uM after 15 to 60 mins. It is filed as ADME, cell-based. The note with it: Caco-2. In general terms: Caco-2 monolayers are a common model of the intestinal barrier.
Data set [6] is described as follows: Efflux ratio of apparent permeability from basolateral to apical over apical to basolateral side in human Caco2 cells at 10 uM after 15 to 60 mins. The following applies: Caco-2. It is filed as ADME, cell-based.
The nature of data set [7]: Fraction unbound in human plasma at 10 uM after 4 hrs by rapid equilibrium dialysis method. Type of data set: ADME, cell-free. Summed up:
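Rapid equilibrium dialysis of pooled human plasma from two male and two female non-smoking donors. Compound typically 10 μM final, dialysed against isotonic phosphate buffer pH 7.4 at 37 °C for 4 h with rapid rotation. Proteins precipitated with methanol containing warfarin internal standard, then both compartments analysed by LC-MS/MS.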
(In general: In equilibrium dialysis only unbound substance equilibrates across the membrane.)

Data set [8] in a line: Half life in human hepatocytes at 1 uM. It is filed as ADME, cell-based, Hepatocyte. In outline:
as §1

Data set [9] in a line: Stability of the compound in human plasma after 4 hrs at 37 degC by mass spectrometric analysis. Type of data set: ADME, cell-free. The following applies: read-out: Stability. In outline:
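Plasma test solution (pooled human plasma, typically 10 μM compound) held at 37 °C for 4 h, matching the dialysis time. A reference sample was frozen immediately. Proteins precipitated with methanol containing warfarin, then LC-MS/MS. Stability expressed on a relative basis.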

Data set [10] concerns Mus musculus. In words: Hypolipidemic activity in C57B16/J mouse assessed as reduction in plasma triglyceride level at 10 mg/kg, ip qd administered for 4 days followed by olive oil injection through oral gavage one hour post last dose measured at 180 mins. It is filed as functional, organism-based. Summed up:
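Female C57B16/J mice, 8-9 weeks, about 18 g, n = 8/group. Given 10 mg/kg i.p. once daily for 4 days, 0.5 ml in PBS pH 7.4 with 3% DMSO and 0.2% Triton X-100. Fasted 8 h before the last dose, then 0.2 ml oral olive oil gavage 1 h after it. Tail-vein EDTA plasma taken at baseline and every 60 min to 180 min. TG measured enzymatically, reported as mean ± SD.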

Data set [11] is described as follows: Intrinsic clearance in human liver microsomes at 1 uM after 5 to 40 mins by LC-MS/MS analysis in presence of NADPH. Type of data set: ADME. The following applies: read-out: CLH. In outline:
(§3)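 Pooled liver microsomes (0.5 mg/ml) with compound at 1 μM in 0.1 M phosphate buffer pH 7.4. Reaction started with NADPH 1 mM. Sampled at 0, 5, 15 and 40 min in duplicate, quenched with acetonitrile containing warfarin, then LC-MS/MS.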
In general terms: Liver microsomes are a subcellular fraction often used to study metabolism.

The target in data set [12] is T1, Lipoprotein lipase (Bos taurus). The data set is described as follows: Induction of bovine LPL stabilization using intralipid as substrate at 25 uM preincubated for 10 mins with human recombinant ANGPTL4 followed by substrate addition measured after 45 mins relative to control. Summed up:
as §2

Data set [13] in a line: Kinetic aqueous solubility of the compound in PBS at pH 7.4 after 2 hrs by LC-MS/MS analysis. It is filed as physicochemical. The note with it: read-out: Kinetic_solubility. In outline: (§4)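 Kinetic solubility from a 10 mM DMSO stock diluted 1:100 (1% DMSO, maximum detectable 0.1 mM) into PBS pH 7.4 or HCl-adjusted PBS at about pH 1.2. Incubated at 37 °C for 2 h in sealed glass vials, centrifuged at 10000 x g, 37 °C, 20 min, then LC-MS/MS.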

Data set [14] can be described thus: Kinetic aqueous solubility of the compound in PBS at pH 1.2 after 2 hrs by LC-Ms analysis. The note with it: read-out: Kinetic_solubility. Type of data set: physicochemical. In outline: as §4
Data set [15] can be described thus: Half life in human liver microsomes at 1 uM. Type of data set: ADME. Summed up: as §3
Data set [16] addresses T1, Lipoprotein lipase (Bos taurus). The data set is described as follows: Induction of bovine LPL stabilization using intralipid as substrate at 3.12 uM preincubated for 10 mins with human recombinant ANGPTL4 followed by substrate addition measured after 45 mins relative to control. Summed up: as §2
The target in data set [17] is T2, Lipoprotein lipase (Bos taurus, UniProt P11151).
T2 sequence (P11151 whole entry): T1 sequence (whole entry)
The data set is described as follows: Induction of bovine LPL stabilization using intralipid as substrate preincubated for 10 mins with human recombinant ANGPTL4 followed by substrate addition measured after 45 mins relative to control. Summed up: as §2

A short description of data set [18]: Half life in human plasma after 24 hrs. It is filed as ADME, cell-free.

Consider `Cc1ccc(NC(=O)c2cc(-c3cc4cc(C(=O)O)ccc4o3)ccc2N2CCCCC2)cc1`, for which the hepatocyte CLint at 1 µM in data set [1] stood at 35 µL/min/1e6 cells. In addition, the Activity was found to be 49.8% in data set [2], 76% in data set [4] and 67.9% in [12]. Moreover, the Papp A→B at 10 µM in data set [3] was found to be 1.2 ×10⁻⁶ cm/s. Moreover, the Papp B→A at 10 µM in [5] came to 1.8 ×10⁻⁶ cm/s. In [6], the efflux ratio at 10 µM amounted to 1.5. Besides, the Fu in data set [7] is listed as < 0.01%. For the same compound, the half-life at 1 µM was 0.667 h in data set [8] and > 1.33 h in data set [15]. In data set [9], the remaining at 4 h amounted to 93%. Further, the result in data set [10] was Active. In [11], the microsomal CLint at 1 µM was < 17 µL/min/mg. The solubility kinetic at 2 h in data set [13] was < 2 µM; in data set [14], 7 µM (≈ 3.18 µg/mL). Moreover, in [16], the outcome was inactive.

On to `Cc1ccc(NC(=O)c2cc(N3C(=O)c4ccc(C(=O)O)cc4C3=O)ccc2N2CCCCC2)cc1`, for which the outcome in data set [2], in [10] and in data set [16] was inactive. The Papp A→B at 10 µM in [3] came out at 12 ×10⁻⁶ cm/s. Also, the Activity in data set [4] worked out at 90%; in data set [12], 93.8%. Moreover, the Papp B→A at 10 µM in data set [5] was found to be 31 ×10⁻⁶ cm/s. In addition, the efflux ratio at 10 µM in [6] is 2.7. Moreover, the pEC50 in data set [17] is 5.18. Also, the remaining at 4 h in [9] came out at 2%. This compound gave a half-life in data set [18] of 1.5 h. Moreover, the solubility kinetic at 2 h in data set [13] turned out to be 80 µM (≈ 38.7 µg/mL).
